Assay results reported in ChEMBL document CHEMBL1145166, “Dipeptides as effective prodrugs of the unnatural amino acid (+)-2-aminobicyclo[3.1.0]hexane-2,6-dicarboxylic acid (LY354740), a selective group II metabotropic glutamate receptor agonist” (J Med Chem, 2005).

Columns and labels:
[1] = Plasma concentration of LY-354740 in rats after oral administration of compound at a dose of 5 mg equiv 1/kg at 3 hr; type: ADME; conditions: rat
In short: (§1)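 Male Fischer 344 rats (190–250 g), fasted overnight, food returned ~4 h postdose; single oral dose of prodrug molar-equivalent to 5 mg/kg parent, in pH 2.5 20 mM KHPO₄. Blood drawn at 0.5, 1 and 3 h; plasma stored at –20 °C or below until analysis. Three plasma samples per time point; parent and prodrug measured.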

[2] = Plasma concentration of LY-354740 in rats after oral administration of compound at a dose of 5 mg equiv 1/kg at 0.5 hr; type: ADME; conditions: rat; in short: as §1
[3] = Plasma concentration of LY-354740 in rats after oral administration of compound at a dose of 5 mg equiv 1/kg at 1 hr; type: ADME; conditions: rat; in short: as §1
[4] = Area under concentration of compound in rats at a dose of 5 mg equiv 1/kg; type: ADME; conditions: rat, in vivo; in short: as §1
Caco-2 = experiment: Inhibition of radiolabeled glycylsarcosine (Gly-Sar) uptake into Caco-2 cells done for 15 min at 37 degree C with compound; type: functional, cell-based; conditions: Homo sapiens, Caco-2, 0.25 h
[5] = Inhibition of radiolabeled glycylsarcosine (Gly-Sar) uptake into chinese hamster ovary cells transfected with human PepT1 (CHO/hPepT1) done for 5-20 min at 37 degree C with compound; type: functional, cell-based; conditions: Cricetulus griseus
[6] = Plasma concentration of the prodrug and LY-354740 against the metabotropic glutamate receptor in rats after an oral dose of corresponding prodrug in 5 mg equiv 1/kg at 3 houre; type: ADME; conditions: rat; in short: as §1
Rattus norvegicus [7] = experiment: Duration of suppression of compound in rat fear-potentiated startle assay at an oral dose of 3.0 mg/kg; Range = 8-24 h; type: functional
[8] = biological target: Metabotropic glutamate receptor 3 (Homo sapiens, UniProt Q14832); experiment: Inhibition of [3H]LY-341,495 binding to recombinant human mGlu3 receptors
Rattus norvegicus [9] = experiment: Minimally effective dose for suppression of startle in rat fear-potentiated startle assay, p.o.; Range = 0.3-3.0 mg/kg; type: functional; conditions: po, read-out: MED
[10] = biological target: Metabotropic glutamate receptor 2 (Homo sapiens, UniProt Q14416); experiment: Inhibition of [3H]LY-341,495 binding to recombinant human mGlu2 receptors
Rattus norvegicus [11] = experiment: Onset of suppression of startle of compound in rat fear-potentiated startle assay at an oral dose of 3.0 mg/kg; type: functional
[12] = biological target: Metabotropic glutamate receptor 2 (Rattus norvegicus, UniProt P31421); experiment: Inhibition of [3H]LY-341,495 binding to mGlu2 receptors of rat brain
Rattus norvegicus [13] = experiment: Duration of suppression of compound in rat fear-potentiated startle assay at an oral dose of 0.01 mg/kg; Range = 4-8 h; type: functional
In short: (§2)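 Fed rats dosed orally. Three-day protocol: day 1 baseline startle (30 × 120 dB), groups of n = 8. Day 2 conditioning: 10 light (5 s)–shock (0.5 mA, 500 ms) pairings. Day 3, 24 h later: 20 noise-alone and 20 light+noise trials. Compound given at set pretreatment times before testing. Diazepam 0.6 mg/kg ip, 30 min pre-test, as positive control. MED = lowest dose with p < 0.05 versus control.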

Rattus norvegicus [14] = experiment: Duration of suppression of compound in rat fear-potentiated startle assay at an oral dose of 0.1 mg/kg; type: functional; in short: as §2
Rattus norvegicus [15] = experiment: Minimally effective dose for suppression of startle in rat fear-potentiated startle assay, p.o.; type: functional; conditions: po, read-out: MED; in short: as §2
Rattus norvegicus [16] = experiment: Onset of suppression of startle of compound in rat fear-potentiated startle assay at an oral dose of 0.01 and 0.1 mg/kg; type: functional; in short: as §2

Sequence of Metabotropic glutamate receptor 2 (Homo sapiens, UniProt Q14416) (Q14416 whole entry): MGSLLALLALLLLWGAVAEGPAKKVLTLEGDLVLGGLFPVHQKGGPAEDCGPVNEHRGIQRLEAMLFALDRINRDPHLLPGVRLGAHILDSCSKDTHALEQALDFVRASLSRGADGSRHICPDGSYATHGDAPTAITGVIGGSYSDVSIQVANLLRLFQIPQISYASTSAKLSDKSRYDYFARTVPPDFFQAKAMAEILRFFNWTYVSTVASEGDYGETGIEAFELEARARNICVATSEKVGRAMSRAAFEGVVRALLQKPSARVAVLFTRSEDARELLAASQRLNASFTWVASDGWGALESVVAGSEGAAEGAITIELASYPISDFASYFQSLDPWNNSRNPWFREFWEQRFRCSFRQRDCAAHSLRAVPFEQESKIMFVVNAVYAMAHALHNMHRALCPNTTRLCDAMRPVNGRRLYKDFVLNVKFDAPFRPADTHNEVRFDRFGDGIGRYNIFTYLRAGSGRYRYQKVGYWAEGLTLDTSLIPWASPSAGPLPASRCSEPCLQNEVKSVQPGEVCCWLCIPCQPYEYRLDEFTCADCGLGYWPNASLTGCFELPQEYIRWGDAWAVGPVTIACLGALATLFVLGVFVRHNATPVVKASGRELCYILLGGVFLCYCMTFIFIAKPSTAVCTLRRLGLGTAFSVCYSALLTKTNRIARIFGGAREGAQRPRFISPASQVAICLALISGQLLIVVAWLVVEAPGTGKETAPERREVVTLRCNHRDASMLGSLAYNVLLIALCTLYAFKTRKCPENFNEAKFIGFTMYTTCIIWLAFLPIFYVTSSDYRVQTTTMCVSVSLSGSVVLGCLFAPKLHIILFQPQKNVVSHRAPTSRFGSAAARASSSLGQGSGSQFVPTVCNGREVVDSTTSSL
Sequence of Metabotropic glutamate receptor 3 (Q14832 whole entry): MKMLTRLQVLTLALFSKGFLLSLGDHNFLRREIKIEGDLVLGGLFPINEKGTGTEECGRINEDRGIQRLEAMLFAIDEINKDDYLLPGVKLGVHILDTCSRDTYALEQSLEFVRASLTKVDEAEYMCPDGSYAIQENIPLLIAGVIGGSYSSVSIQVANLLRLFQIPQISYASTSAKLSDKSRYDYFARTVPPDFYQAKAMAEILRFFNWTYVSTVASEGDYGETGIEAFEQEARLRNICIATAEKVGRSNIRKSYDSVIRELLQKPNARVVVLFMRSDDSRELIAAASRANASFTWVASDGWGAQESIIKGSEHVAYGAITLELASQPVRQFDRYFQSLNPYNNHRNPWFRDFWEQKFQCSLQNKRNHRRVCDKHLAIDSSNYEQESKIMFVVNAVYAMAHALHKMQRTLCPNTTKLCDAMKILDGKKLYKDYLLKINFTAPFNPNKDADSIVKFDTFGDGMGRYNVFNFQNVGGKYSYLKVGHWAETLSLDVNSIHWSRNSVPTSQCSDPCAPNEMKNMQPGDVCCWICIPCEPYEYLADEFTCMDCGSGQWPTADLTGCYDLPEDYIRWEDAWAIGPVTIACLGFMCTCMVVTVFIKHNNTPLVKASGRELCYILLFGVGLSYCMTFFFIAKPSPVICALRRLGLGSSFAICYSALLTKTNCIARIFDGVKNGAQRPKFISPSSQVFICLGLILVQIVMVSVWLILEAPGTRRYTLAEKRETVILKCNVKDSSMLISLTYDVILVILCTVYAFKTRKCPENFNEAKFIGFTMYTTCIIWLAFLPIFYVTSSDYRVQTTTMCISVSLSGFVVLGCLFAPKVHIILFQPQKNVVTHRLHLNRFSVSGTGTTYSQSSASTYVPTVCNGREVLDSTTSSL
Sequence of Metabotropic glutamate receptor 2 (Rattus norvegicus, UniProt P31421) (P31421 whole entry): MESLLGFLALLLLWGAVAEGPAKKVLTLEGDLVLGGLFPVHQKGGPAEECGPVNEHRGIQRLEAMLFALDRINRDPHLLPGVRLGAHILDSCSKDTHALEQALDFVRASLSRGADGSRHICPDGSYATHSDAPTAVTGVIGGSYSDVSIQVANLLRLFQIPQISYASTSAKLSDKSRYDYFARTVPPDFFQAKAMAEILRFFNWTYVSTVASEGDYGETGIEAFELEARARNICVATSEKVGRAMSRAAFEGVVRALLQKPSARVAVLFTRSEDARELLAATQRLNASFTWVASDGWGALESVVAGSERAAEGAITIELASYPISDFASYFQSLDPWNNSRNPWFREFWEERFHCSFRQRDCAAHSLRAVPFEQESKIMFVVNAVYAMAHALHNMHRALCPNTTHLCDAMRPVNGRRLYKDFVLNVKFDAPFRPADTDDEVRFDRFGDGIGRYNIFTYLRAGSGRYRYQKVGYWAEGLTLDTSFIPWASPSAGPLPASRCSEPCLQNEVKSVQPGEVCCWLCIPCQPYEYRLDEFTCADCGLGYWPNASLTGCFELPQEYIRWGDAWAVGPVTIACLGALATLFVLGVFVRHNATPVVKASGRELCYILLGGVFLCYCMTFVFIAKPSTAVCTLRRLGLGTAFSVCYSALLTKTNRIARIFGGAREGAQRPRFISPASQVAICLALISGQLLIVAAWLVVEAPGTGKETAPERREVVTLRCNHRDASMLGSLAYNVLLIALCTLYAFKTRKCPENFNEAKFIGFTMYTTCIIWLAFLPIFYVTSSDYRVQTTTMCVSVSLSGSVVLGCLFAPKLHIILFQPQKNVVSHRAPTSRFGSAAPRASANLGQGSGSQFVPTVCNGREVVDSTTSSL

SMILES: N[C@@]1(C(=O)N[C@@H](Cc2ccc(O)cc2)C(=O)O)CC[C@H]2[C@H](C(=O)O)[C@H]21
- Plasma concentration [1]: 124 ng/mL
- Plasma concentration [2]: 30 ng/mL
- Plasma concentration [3]: 44 ng/mL

SMILES: N[C@@]1(C(=O)N[C@@H](Cc2ccccc2)C(=O)O)CC[C@H]2[C@H](C(=O)O)[C@H]21
- Plasma concentration [1]: 10 ng/mL
- Plasma concentration [2]: 20 ng/mL
- AUC [4]: 11400 ng·h/mL
- Plasma concentration [3]: 45 ng/mL
- IC50 (Caco-2): 2680 µM
- IC50 [5]: 1540 µM

SMILES: CC[C@H](C)[C@H](NC(=O)[C@]1(N)CC[C@H]2[C@H](C(=O)O)[C@H]21)C(=O)O
- Plasma concentration [1]: 20 ng/mL
- Plasma concentration [2]: 18 ng/mL
- Plasma concentration [3]: 34 ng/mL

SMILES: CC[C@H](C)[C@H](N)C(=O)N[C@@]1(C(=O)O)CC[C@H]2[C@H](C(=O)O)[C@H]21.Cl
- Plasma concentration [1]: 2032 ng/mL
- Plasma concentration [2]: 2009 ng/mL
- Plasma concentration [3]: 1457 ng/mL

SMILES: N[C@@]1(C(=O)N[C@@H](CO)C(=O)O)CC[C@H]2[C@H](C(=O)O)[C@H]21
- Plasma concentration [1]: 53 ng/mL
- Plasma concentration [2]: 36 ng/mL

SMILES: CC(C)C[C@H](NC(=O)[C@]1(N)CC[C@H]2[C@H](C(=O)O)[C@H]21)C(=O)O
- Plasma concentration [1]: 919 ng/mL
- Plasma concentration [2]: 450 ng/mL
- AUC [4]: 21300 ng·h/mL
- Plasma concentration [3]: 798 ng/mL
- IC50 (Caco-2): > 10000 µM
- IC50 [5]: 620 µM

SMILES: CC(C)[C@H](NC(=O)[C@]1(N)CC[C@H]2[C@H](C(=O)O)[C@H]21)C(=O)O
- Plasma concentration [1]: 10 ng/mL
- Plasma concentration [2]: 10 ng/mL
- Plasma concentration [3]: 17 ng/mL

SMILES: CSCC[C@H](NC(=O)[C@]1(N)CC[C@H]2[C@H](C(=O)O)[C@H]21)C(=O)O
- Plasma concentration [1]: 889 ng/mL
- Plasma concentration [2]: 602 ng/mL
- AUC [4]: 16600 ng·h/mL
- Plasma concentration [3]: 808 ng/mL

SMILES: N[C@@]1(C(=O)NCC(=O)O)CC[C@H]2[C@H](C(=O)O)[C@H]21
- Plasma concentration [2]: 19 ng/mL

SMILES: CC(C)C[C@H](NC(=O)[C@]1(NC(=O)[C@H](C)N)CCC2C1[C@H]2C(=O)O)C(=O)O (stereo not given in full)
- Plasma concentration [1]: 55 ng/mL
- Plasma concentration [2]: 44 ng/mL
- Plasma concentration [3]: 26 ng/mL
- IC50 (Caco-2): 3050 µM
- IC50 [5]: 1340 µM

SMILES: C[C@H](N)C(=O)N[C@@H](C)C(=O)N[C@@]1(C(=O)O)CC[C@H]2[C@H](C(=O)O)[C@H]21.Cl
- Plasma concentration [1]: 734 ng/mL
- Plasma concentration [2]: 3620 ng/mL
- Plasma concentration [3]: 1554 ng/mL
- IC50 (Caco-2): 7290 µM
- IC50 [5]: 2880 µM

SMILES: Cl.N[C@@H](Cc1ccccc1)C(=O)N[C@@]1(C(=O)O)CC[C@H]2[C@H](C(=O)O)[C@H]21
- Plasma concentration [1]: 1274 ng/mL
- Plasma concentration [2]: 1710 ng/mL
- AUC [4]: 194 ng·h/mL
- Plasma concentration [3]: 2763 ng/mL
- IC50 (Caco-2): 420 µM
- IC50 [5]: 520 µM

SMILES: Cl.NCCCC[C@H](N)C(=O)N[C@@]1(C(=O)O)CC[C@H]2[C@H](C(=O)O)[C@H]21
- Plasma concentration [1]: 246 ng/mL
- Plasma concentration [2]: 74 ng/mL
- Plasma concentration [3]: 147 ng/mL

SMILES: Cl.N[C@@H](Cc1ccc(O)cc1)C(=O)N[C@@]1(C(=O)O)CC[C@H]2[C@H](C(=O)O)[C@H]21
- Plasma concentration [2]: 1915 ng/mL
- Plasma concentration [3]: 2163 ng/mL

SMILES: CC(C)C[C@H](N)C(=O)N[C@@]1(C(=O)O)CC[C@H]2[C@H](C(=O)O)[C@H]21.Cl
- Plasma concentration [1]: 1152 ng/mL
- Plasma concentration [2]: 4488 ng/mL
- AUC [4]: 0 ng·h/mL
- Plasma concentration [3]: 4323 ng/mL
- IC50 (Caco-2): 5010 µM
- IC50 [5]: 1430 µM

SMILES: CSCC[C@H](N)C(=O)N[C@@]1(C(=O)O)CC[C@H]2[C@H](C(=O)O)[C@H]21.Cl
- Plasma concentration [2]: 3720 ng/mL
- Plasma concentration [3]: 2107 ng/mL

SMILES: C[C@@H](N)C(=O)N[C@@]1(C(=O)O)CC[C@H]2[C@H](C(=O)O)[C@H]21.Cl
- Plasma concentration [1]: 525 ng/mL
- Plasma concentration [2]: 81 ng/mL
- Plasma concentration [3]: 191 ng/mL
- IC50 (Caco-2): > 10000 µM
- IC50 [5]: 6660 µM

SMILES: Cl.NCC(=O)N[C@@]1(C(=O)O)CC[C@H]2[C@H](C(=O)O)[C@H]21
- Plasma concentration [2]: 1707 ng/mL
- Plasma concentration [3]: 1992 ng/mL

SMILES: Cl.N[C@@H](CO)C(=O)N[C@@]1(C(=O)O)CC[C@H]2[C@H](C(=O)O)[C@H]21
- Plasma concentration [2]: 1497 ng/mL
- Plasma concentration [3]: 1365 ng/mL

SMILES: CC(C)[C@H](N)C(=O)N[C@@]1(C(=O)O)CC[C@H]2[C@H](C(=O)O)[C@H]21.Cl
- Plasma concentration [1]: 1136 ng/mL
- Plasma concentration [2]: 2387 ng/mL
- Plasma concentration [3]: 2124 ng/mL

SMILES: Cl.O=C(O)[C@H]1[C@@H]2CC[C@@](NC(=O)[C@@H]3CCCN3)(C(=O)O)[C@@H]21
- Plasma concentration [2]: 319 ng/mL
- Plasma concentration [3]: 455 ng/mL
- Plasma concentration [6]: 670 ng/mL

SMILES: CC(C)C[C@@H](N)C(=O)N[C@@]1(C(=O)O)CC[C@H]2[C@H](C(=O)O)[C@H]21.Cl
- Plasma concentration [1]: 877 ng/mL
- Plasma concentration [2]: 1478 ng/mL
- Plasma concentration [3]: 894 ng/mL
- IC50 (Caco-2): 6310 µM
- IC50 [5]: 1700 µM

SMILES: N[C@@]1(C(=O)O)CC[C@H]2[C@H](C(=O)O)[C@H]21
- Duration (Rattus norvegicus [7]): 24 h
- Ki [8]: 0.126 µM
- minimal effective dose (Rattus norvegicus [9]): 3 mg/kg
- Ki [10]: 0.0847 µM
- Onset (Rattus norvegicus [11]): <=1 hr
- IC50 (Caco-2): > 10000 µM
- IC50 [5]: > 19000 µM

SMILES: C[C@H](N)C(=O)N[C@@]1(C(=O)O)CC[C@H]2[C@H](C(=O)O)[C@H]21.Cl [TALAGLUMETAD HYDROCHLORIDE]
- Plasma concentration [1]: 1770 ng/mL
- Plasma concentration [2]: 3732 ng/mL
- Ki [12]: > 10 µM
- Ki [8]: > 10 µM
- Duration (Rattus norvegicus [13]): 8 h
- AUC [4]: 0 ng·h/mL
- Plasma concentration [3]: 3381 ng/mL
- Ki [10]: > 10 µM
- Duration (Rattus norvegicus [14]): >=24 hr
- minimal effective dose (Rattus norvegicus [15]): 0.01 mg/kg
- Onset (Rattus norvegicus [16]): <=1 hr
- IC50 (Caco-2): 300 µM
- IC50 [5]: 120 µM
